What was measured:
[1] = tested on: ACHN; assay: Cytotoxicity against human ACHN cells assessed as cell growth at 10 uM after 48 hrs by sulforhodamine B assay; format: functional; settings: read-out: Activity
Method in brief: (§1)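 Cells grown in RPMI 1640 with 5% FBS and 2 mM L-glutamine, seeded at 5,000–40,000 cells/well by doubling time. Time-zero plates TCA-fixed after 24 h. Five concentrations (10-fold or half-log dilutions from DMSO stock) added; 48 h at 37 °C, 5% CO2. Cold TCA fixation (final 10%, 60 min, 4 °C), 0.4% SRB stain, dye solubilized in 10 mM trizma base, A515.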

[2] = tested on: UACC-257; assay: Growth inhibition of human UACC257 cells after 48 hrs by sulforhodamine B assay; format: functional, cell-based; settings: UACC-257, 48 h; for CC50: read-out: LC50 (the source's name)
Method in brief: (§2)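 Cells grown in RPMI 1640 with 5% FBS and 2 mM L-glutamine, seeded at 5,000–40,000 cells/well according to doubling time. After 24 h, time-zero plates are TCA-fixed. Five concentrations (10-fold or ½log dilutions, DMSO stocks) are applied for 48 h at 37 °C, 5% CO₂. Cells are TCA-fixed, SRB-stained and read at 515 nm. IC₅₀ is taken from [(Ti−Tz)/(C−Tz)]×100 = 50.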

[3] = tested on: NCI/ADR-RES; assay: Cytotoxicity against human NCI/ADR-RES cells assessed as cell growth at 10 uM after 48 hrs by sulforhodamine B assay; format: functional; settings: read-out: Activity
[4] = tested on: ACHN; assay: Cytotoxicity against human ACHN cells assessed as cell growth at 0.001 uM after 48 hrs by sulforhodamine B assay; format: functional; settings: read-out: Activity; method in brief: as §1
[5] = tested on: HL-60(TB); assay: Growth inhibition of human HL-60(TB) cells after 48 hrs by sulforhodamine B assay; format: functional, cell-based; settings: HL-60, 48 h; for CC50: read-out: LC50 (the source's name)
Method in brief: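 HL-60(TB) suspension cells in RPMI 1640 with 5% FBS receive five 10-fold or ½log drug dilutions from DMSO stock for 48 h at 37 °C, 5% CO2. Settled cells are TCA-fixed, SRB-stained and read at 515 nm against a time-zero plate. […] is solved from [(Ti−Tz)/(C−Tz)]×100 = 50.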

[6] = tested on: SN12C; assay: Cytotoxicity against human SN12C cells assessed as cell growth at 1 uM after 48 hrs by sulforhodamine B assay; format: functional; settings: read-out: Activity
[7] = tested on: NCI-H460; assay: Cytotoxicity against human NCI-H460 cells assessed as cell growth at 100 nM after 48 hrs by sulforhodamine B assay; format: functional; settings: NCI-H460, 48 h, read-out: Activity
[8] = tested on: MDA-MB-468; assay: Cytotoxicity against human MDA-MB-468 cells assessed as cell growth at 0.001 uM after 48 hrs by sulforhodamine B assay; format: functional; settings: MDA-MB-468, 48 h, read-out: Activity
[9] = tested on: MDA-MB-231; assay: Cytotoxicity against human MDA-MB-231 cells assessed as cell growth at 1 uM after 48 hrs by sulforhodamine B assay; format: functional; settings: MDA-MB-231, 48 h, read-out: Activity
[10] = tested on: SN12C; assay: Cytotoxicity against human SN12C cells assessed as cell growth at 100 nM after 48 hrs by sulforhodamine B assay; format: functional; settings: read-out: Activity
[11] = tested on: NCI-H522; assay: Cytotoxicity against human NCI-H522 cells assessed as cell growth at 1 uM after 48 hrs by sulforhodamine B assay; format: functional; settings: NCI-H522, 48 h, read-out: Activity
[12] = Cytotoxicity against human Hs 578T cells assessed as cell growth at 1 uM after 48 hrs by sulforhodamine B assay; format: functional; settings: read-out: Activity
[13] = tested on: NCI/ADR-RES; assay: Cytotoxicity against human NCI/ADR-RES cells assessed as cell growth at 0.01 uM after 48 hrs by sulforhodamine B assay; format: functional; settings: read-out: Activity
[14] = tested on: NCI-H322M; assay: Growth inhibition of human NCI-H322M cells after 48 hrs by sulforhodamine B assay; format: functional, cell-based; settings: for CC50: read-out: LC50 (the source's name); method in brief: as §2
[15] = tested on: MOLT-4; assay: Cytotoxicity against human MOLT4 cells assessed as cell growth at 10 uM after 48 hrs by sulforhodamine B assay; format: functional; settings: MOLT-4, 48 h, read-out: Activity
[16] = tested on: OVCAR-5; assay: Cytotoxicity against human OVCAR5 cells assessed as cell growth at 10 uM after 48 hrs by sulforhodamine B assay; format: functional; settings: OVCAR-5, 48 h, read-out: Activity
[17] = tested on: 786-0; assay: Cytotoxicity against human 786-0 cells assessed as cell growth at 0.01 uM after 48 hrs by sulforhodamine B assay; format: functional; settings: 786-0, 48 h, read-out: Activity; method in brief: as §1
[18] = tested on: K562; assay: Cytotoxicity against human K562 cells assessed as cell growth at 10 uM after 48 hrs by sulforhodamine B assay; format: functional; settings: K562, 48 h, read-out: Activity
[19] = tested on: 786-0; assay: Cytotoxicity against human 786-0 cells assessed as cell growth at 1 uM after 48 hrs by sulforhodamine B assay; format: functional; settings: 786-0, 48 h, read-out: Activity; method in brief: as §1
[20] = tested on: MDA-MB-435; assay: Cytotoxicity against human MDA-MB-435 cells assessed as cell growth at 1 uM after 48 hrs by sulforhodamine B assay; format: functional; settings: MDA-MB-435, 48 h, read-out: Activity
[21] = tested on: SK-MEL-5; assay: Cytotoxicity against human SK-MEL-5 cells assessed as cell growth at 10 uM after 48 hrs by sulforhodamine B assay; format: functional; settings: SK-MEL-5, 48 h, read-out: Activity
[22] = tested on: BT-549; assay: Cytotoxicity against human BT549 cells assessed as cell growth at 0.001 uM after 48 hrs by sulforhodamine B assay; format: functional; settings: BT-549, 48 h, read-out: Activity; method in brief: as §1
[23] = tested on: SF-539; assay: Cytotoxicity against human SF539 cells assessed as cell growth at 10 uM after 48 hrs by sulforhodamine B assay; format: functional; settings: SF-539, 48 h, read-out: Activity
[24] = tested on: SF-295; assay: Growth inhibition of human SF295 cells after 48 hrs by sulforhodamine B assay; format: functional, cell-based; settings: SF-295, 48 h; for CC50: read-out: LC50 (the source's name); method in brief: as §2
[25] = tested on: SK-MEL-2; assay: Cytotoxicity against human SK-MEL-2 cells assessed as cell growth at 0.001 uM after 48 hrs by sulforhodamine B assay; format: functional; settings: SK-MEL-2, 48 h, read-out: Activity
[26] = tested on: UO-31; assay: Cytotoxicity against human UO31 cells assessed as cell growth at 0.01 uM after 48 hrs by sulforhodamine B assay; format: functional; settings: UO-31, 48 h, read-out: Activity
[27] = tested on: T47D; assay: Cytotoxicity against human T47D cells assessed as cell growth at 0.01 uM after 48 hrs by sulforhodamine B assay; format: functional; settings: read-out: Activity
[28] = tested on: K562; assay: Cytotoxicity against human K562 cells assessed as cell growth at 0.001 uM after 48 hrs by sulforhodamine B assay; format: functional; settings: K562, 48 h, read-out: Activity
[29] = Cytotoxicity against human Hs 578T cells assessed as cell growth at 0.01 uM after 48 hrs by sulforhodamine B assay; format: functional; settings: read-out: Activity
[30] = tested on: SK-MEL-2; assay: Cytotoxicity against human SK-MEL-2 cells assessed as cell growth at 10 uM after 48 hrs by sulforhodamine B assay; format: functional; settings: SK-MEL-2, 48 h, read-out: Activity
[31] = tested on: M14; assay: Cytotoxicity against human M14 cells assessed as cell growth at 10 uM after 48 hrs by sulforhodamine B assay; format: functional; settings: M14, 48 h, read-out: Activity

## CC(=O)Nc1cccc(-c2ccc(-c3ccnc(NC(=O)Nc4cc(C(F)(F)F)cc(C(F)(F)F)c4)n3)cn2)c1.Cl
[1]
  growth at 10 µM: -84%
[2]
  GI50: 1.69 µM
  IC50: 1.69 µM
  TGI: 4.32 µM
  CC50: 13.2 µM
[3]
  growth at 10 µM: 8%
[4]
  growth at 0.001 µM: 101%
[5]
  GI50: 3.78 µM
  IC50: 3.78 µM
  TGI: 96.1 µM
  CC50: > 100 µM
[6]
  growth at 1 µM: 49%
[7]
  growth at 0.1 µM: 79%
[8]
  growth at 0.001 µM: 99%
[9]
  growth at 1 µM: 30%
[10]
  growth at 0.1 µM: 86%
[11]
  growth at 1 µM: -22%
[12]
  growth at 1 µM: 43%
[13]
  growth at 0.01 µM: 94%
[14]
  GI50: 2.17 µM
  IC50: 2.17 µM
  TGI: 14.6 µM
  CC50: 68.8 µM
[15]
  growth at 10 µM: 11%
[16]
  growth at 10 µM: -96%
[17]
  growth at 0.01 µM: 98%
[18]
  growth at 10 µM: 19%
[19]
  growth at 1 µM: 25%
[20]
  growth at 1 µM: -18%
[21]
  growth at 10 µM: 100%
[22]
  growth at 0.001 µM: 100%
[23]
  growth at 10 µM: -98%
[24]
  GI50: 1.27 µM
  IC50: 1.27 µM
  TGI: 6.19 µM
  CC50: > 100 µM
[25]
  growth at 0.001 µM: 95%
[26]
  growth at 0.01 µM: 87%
[27]
  growth at 0.01 µM: 80%
[28]
  growth at 0.001 µM: 93%
[29]
  growth at 0.01 µM: 99%
[30]
  growth at 10 µM: -83%
[31]
  growth at 10 µM: 100%

## CC(=O)c1ccccc1-c1ccc(-c2ccnc(NC(=O)Nc3cc(N4CCOCC4)cc(C(F)(F)F)c3)n2)cn1
[1]
  growth at 10 µM: 15%
[2]
  GI50: 15.9 µM
  IC50: > 100 µM
  TGI: > 100 µM
  CC50: > 100 µM
[3]
  growth at 10 µM: 69%
[4]
  growth at 0.001 µM: 97%
[5]
  GI50: > 100 µM
  IC50: > 100 µM
  TGI: > 100 µM
  CC50: > 100 µM
[6]
  growth at 1 µM: 64%
[7]
  growth at 0.1 µM: 91%
[8]
  growth at 0.001 µM: 97%
[9]
  growth at 1 µM: 35%
[10]
  growth at 0.1 µM: 83%
[11]
  growth at 1 µM: 90%
[12]
  growth at 1 µM: 22%
[13]
  growth at 0.01 µM: 98%
[14]
  GI50: > 100 µM
  IC50: > 100 µM
  TGI: > 100 µM
  CC50: > 100 µM
[15]
  growth at 10 µM: 101%
[16]
  growth at 10 µM: 118%
[17]
  growth at 0.01 µM: 100%
[18]
  growth at 10 µM: 103%
[19]
  growth at 1 µM: 55%
[20]
  growth at 1 µM: 71%
[21]
  growth at 10 µM: 68%
[22]
  growth at 0.001 µM: 101%
[23]
  growth at 10 µM: 56%
[24]
  GI50: 40.2 µM
  IC50: 9.04 µM
  TGI: > 100 µM
  CC50: > 100 µM
[25]
  growth at 0.001 µM: 102%
[26]
  growth at 0.01 µM: 91%
[27]
  growth at 0.01 µM: 102%
[28]
  growth at 0.001 µM: 81%
[29]
  growth at 0.01 µM: 101%
[30]
  growth at 10 µM: -9%
[31]
  growth at 10 µM: 86%

Source: ChEMBL document CHEMBL1165943, “Design and synthesis of new anticancer pyrimidines with multiple-kinase inhibitory effect” (Bioorg Med Chem, 2010)
